Assay results as given in ChEMBL document CHEMBL1142894, “Preparation of 5-aryl-3-alkylthio-l,2,4-triazoles and corresponding sulfones with antiinflammatory-analgesic activity” (Bioorg Med Chem, 2007).

Columns and labels:
Format in all cases: functional
Mus musculus [1] = assay: Inhibition of carrageenan-induced paw edema in Swiss albino mouse at 100 mg/kg, po after 270 mins relative to control; details: 4.5 h
Procedure, shortened: (§1)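 Oral dosing in 0.5% CMC; vehicle to controls. Then carrageenan (0.5 mg/25 ll, freshly suspended in 154 mM saline) injected into the right hind paw subplantar tissue; saline into the left paw. Right-left footpad thickness difference measured by dial gauge calliper every 90 min over 6 h. Inhibition % is relative to vehicle control. n = 6; mean ± SEM.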

Mus musculus [2] = assay: Inhibition of carrageenan-induced paw edema in Swiss albino mouse at 100 mg/kg, po after 180 mins relative to control; details: 3 h; procedure, shortened: as §1
Mus musculus [3] = assay: Inhibition of carrageenan-induced paw edema in Swiss albino mouse at 10 mg/kg, po after 270 mins relative to control; details: 4.5 h; procedure, shortened: as §1
Mus musculus [4] = assay: Antiinflammatory activity against carrageenan-induced paw edema in Swiss albino mouse assessed as swelling thickness at 100 mg/kg, po after 90 mins; procedure, shortened: as §1
Mus musculus [5] = assay: Antiinflammatory activity against carrageenan-induced paw edema in Swiss albino mouse assessed as swelling thickness at 100 mg/kg, po after 270 mins; procedure, shortened: as §1
Mus musculus [6] = assay: Inhibition of carrageenan-induced paw edema in Swiss albino mouse at 100 mg/kg, po after 90 mins relative to control; details: 1.5 h; procedure, shortened: as §1
Mus musculus [7] = assay: Antiinflammatory activity against carrageenan-induced paw edema in Swiss albino mouse assessed as swelling thickness at 10 mg/kg, po after 180 mins; procedure, shortened: as §1
Mus musculus [8] = assay: Antiinflammatory activity against carrageenan-induced paw edema in Swiss albino mouse assessed as swelling thickness at 100 mg/kg, po after 360 mins; procedure, shortened: as §1
Mus musculus [9] = assay: Inhibition of carrageenan-induced paw edema in Swiss albino mouse at 10 mg/kg, po after 90 mins relative to control; details: 1.5 h; procedure, shortened: as §1
Mus musculus [10] = assay: Inhibition of carrageenan-induced paw edema in Swiss albino mouse at 100 mg/kg, po after 360 mins relative to control; details: 6 h; procedure, shortened: as §1
Mus musculus [11] = assay: Antiinflammatory activity against carrageenan-induced paw edema in Swiss albino mouse assessed as swelling thickness at 10 mg/kg, po after 360 mins; procedure, shortened: as §1
Mus musculus [12] = assay: Inhibition of carrageenan-induced paw edema in Swiss albino mouse at 10 mg/kg, po after 360 mins relative to control; details: 6 h; procedure, shortened: as §1
Mus musculus [13] = assay: Antiinflammatory activity against carrageenan-induced paw edema in Swiss albino mouse assessed as swelling thickness at 10 mg/kg, po after 270 mins; procedure, shortened: as §1
Mus musculus [14] = assay: Antiinflammatory activity against carrageenan-induced paw edema in Swiss albino mouse assessed as swelling thickness at 10 mg/kg, po after 90 mins; procedure, shortened: as §1
Mus musculus [15] = assay: Inhibition of carrageenan-induced paw edema in Swiss albino mouse at 10 mg/kg, po after 180 mins relative to control; details: 3 h; procedure, shortened: as §1
Mus musculus [16] = assay: Antiinflammatory activity against carrageenan-induced paw edema in Swiss albino mouse assessed as swelling thickness at 100 mg/kg, po after 180 mins; procedure, shortened: as §1

`COc1ccc2c(c1)c(CC(=O)O)c(C)n2C(=O)c1ccc(Cl)cc1` [INDOMETHACIN] showed an inhibition in vivo at 100 mg/kg (Mus musculus [1]) of 37.9%, an inhibition in vivo at 100 mg/kg (Mus musculus [2]) of 32.4% and an inhibition in vivo at 10 mg/kg (Mus musculus [3]) of 42.1%. The Activity (Mus musculus [4]) was 31.9 10^-2mm, the Activity (Mus musculus [5]) was 36.5 10^-2mm and the inhibition in vivo at 100 mg/kg (Mus musculus [6]) was 28.8%. The Activity (Mus musculus [7]) was 39.1 10^-2mm, the Activity (Mus musculus [8]) was 39.7 10^-2mm and the inhibition in vivo at 10 mg/kg (Mus musculus [9]) was 35.2%. For the same compound, the inhibition in vivo at 100 mg/kg (Mus musculus [10]) was 42.3%, the Activity (Mus musculus [11]) was 40.2 10^-2mm and the inhibition in vivo at 10 mg/kg (Mus musculus [12]) was 44.2%. The Activity (Mus musculus [13]) was 37.5 10^-2mm, the Activity (Mus musculus [14]) was 34.5 10^-2mm and the inhibition in vivo at 10 mg/kg (Mus musculus [15]) was 34.2%. For the same compound, the Activity (Mus musculus [16]) was 34.8 10^-2mm.
